From ChEMBL document CHEMBL4725242, “Discovery of GS-9688 (Selgantolimod) as a Potent and Selective Oral Toll-Like Receptor 8 Agonist for the Treatment of Chronic Hepatitis B” (J Med Chem, 2020) come the findings set out here.

The nature of data set [1]: AUC (infinity) in Sprague-Dawley rat at 5 mg/kg, po administered via gavage by HPLC-MS analysis. Details: time infinity, route oral, dose 5 mg/kg. The following applies: in vivo. Format: ADME, organism-based. The gist of the method: (§1)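 Oral dosing in 2% ethanol/40% PEG 300/58% 0.01N HCl: Sprague Dawley rats 5 mg/kg, beagle dogs 0.5 mg/kg, cynomolgus monkeys 3 mg/kg.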

Data set [2] deals with T1, Toll-like receptor 9 (Homo sapiens) (UniProt Q9NR96).
T1 sequence (whole entry): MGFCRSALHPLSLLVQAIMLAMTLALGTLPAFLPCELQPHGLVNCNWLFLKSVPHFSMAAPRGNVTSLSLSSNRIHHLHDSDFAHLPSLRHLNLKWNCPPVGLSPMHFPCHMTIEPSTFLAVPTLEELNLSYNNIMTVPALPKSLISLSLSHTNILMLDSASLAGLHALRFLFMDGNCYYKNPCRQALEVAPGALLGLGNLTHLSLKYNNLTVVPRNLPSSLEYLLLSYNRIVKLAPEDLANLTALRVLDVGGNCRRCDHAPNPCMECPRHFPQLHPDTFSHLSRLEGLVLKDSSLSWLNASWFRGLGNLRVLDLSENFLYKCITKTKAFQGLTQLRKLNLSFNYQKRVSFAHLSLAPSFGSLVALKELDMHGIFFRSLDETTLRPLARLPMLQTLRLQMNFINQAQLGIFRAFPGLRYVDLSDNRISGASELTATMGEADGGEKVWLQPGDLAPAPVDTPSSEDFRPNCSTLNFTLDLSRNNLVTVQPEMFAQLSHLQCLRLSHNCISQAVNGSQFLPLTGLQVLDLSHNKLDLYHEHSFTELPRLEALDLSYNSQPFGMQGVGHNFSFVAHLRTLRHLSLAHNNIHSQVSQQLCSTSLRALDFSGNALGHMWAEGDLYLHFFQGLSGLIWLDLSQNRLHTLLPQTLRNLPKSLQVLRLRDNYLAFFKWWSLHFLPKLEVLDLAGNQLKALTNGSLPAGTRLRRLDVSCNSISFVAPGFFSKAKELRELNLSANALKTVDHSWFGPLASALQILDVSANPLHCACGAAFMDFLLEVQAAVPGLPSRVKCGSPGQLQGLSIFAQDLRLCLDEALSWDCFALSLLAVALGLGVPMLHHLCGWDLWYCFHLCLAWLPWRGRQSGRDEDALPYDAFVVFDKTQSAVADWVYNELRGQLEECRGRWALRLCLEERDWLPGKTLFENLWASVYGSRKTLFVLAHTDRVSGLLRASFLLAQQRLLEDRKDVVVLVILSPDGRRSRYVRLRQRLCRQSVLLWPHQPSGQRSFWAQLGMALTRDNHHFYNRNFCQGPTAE
The data set is described as follows: Agonist activity at human TLR9 expressed in HEK293 cells assessed as increase in NF-kappaB activation up to 10 uM incubated for 18 hrs by quanti-blue SEAP reporter gene assay. The following applies: dose microM <=10, time […]. The format is cell-based. The procedure, abridged: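 HEK293 cells stably expressing individual human TLRs or other innate immune receptors, used as reporter gene assays. Minimum effective concentration defined as the level giving a 3-fold rise over background.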
(Reporter assays use an easily measured gene product as a stand-in for the process of interest.)

The target in data set [3] is T2, Toll-like receptor 8 (Homo sapiens, UniProt Q9NR97).
T2 sequence (Q9NR97 whole entry): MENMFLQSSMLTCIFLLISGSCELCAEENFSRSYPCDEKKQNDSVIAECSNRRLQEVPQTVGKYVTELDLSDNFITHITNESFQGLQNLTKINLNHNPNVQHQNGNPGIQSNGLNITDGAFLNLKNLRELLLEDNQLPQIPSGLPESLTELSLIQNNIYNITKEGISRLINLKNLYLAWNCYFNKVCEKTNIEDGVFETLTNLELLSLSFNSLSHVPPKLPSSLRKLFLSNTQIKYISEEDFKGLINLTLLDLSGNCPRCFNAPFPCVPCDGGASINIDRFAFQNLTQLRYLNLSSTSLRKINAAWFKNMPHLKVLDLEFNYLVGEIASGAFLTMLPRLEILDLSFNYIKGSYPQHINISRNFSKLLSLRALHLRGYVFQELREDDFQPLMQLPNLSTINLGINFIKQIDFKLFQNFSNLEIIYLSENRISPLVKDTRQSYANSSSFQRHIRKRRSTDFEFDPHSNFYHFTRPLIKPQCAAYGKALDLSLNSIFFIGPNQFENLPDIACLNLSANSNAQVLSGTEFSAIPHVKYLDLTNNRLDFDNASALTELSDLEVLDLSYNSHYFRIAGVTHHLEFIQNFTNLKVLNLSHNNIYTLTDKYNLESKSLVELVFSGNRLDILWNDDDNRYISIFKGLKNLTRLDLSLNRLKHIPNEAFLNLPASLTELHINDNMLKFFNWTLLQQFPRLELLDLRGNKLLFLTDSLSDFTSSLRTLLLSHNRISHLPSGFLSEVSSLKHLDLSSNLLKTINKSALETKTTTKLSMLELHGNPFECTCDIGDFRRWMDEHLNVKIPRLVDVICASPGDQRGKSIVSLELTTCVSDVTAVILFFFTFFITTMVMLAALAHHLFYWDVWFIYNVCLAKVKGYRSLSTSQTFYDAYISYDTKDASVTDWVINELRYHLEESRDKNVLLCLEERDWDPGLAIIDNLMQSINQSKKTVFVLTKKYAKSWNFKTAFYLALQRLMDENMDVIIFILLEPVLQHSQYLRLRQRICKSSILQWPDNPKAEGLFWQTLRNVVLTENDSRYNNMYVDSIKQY
Kind of data set: Agonist activity at TLR8 in human cryopreserved PBMC assessed as induction of IL-12p40 production measured after 24 hrs.

A short description of data set [4]: Oral bioavailability in Sprague-Dawley rat at 5 mg/kg administered via gavage by HPLC-MS analysis. Format: ADME, organism-based. Conditions: in vivo. The procedure, abridged: as §1
Data set [5] can be described thus: Clearance in Beagle dog at 0.25 mg/kg, iv administered as 30 mins infusion by HPLC-MS analysis. Format: ADME, organism-based, Canis lupus familiaris. The following applies: in vivo. The procedure, abridged: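 30-min intravenous infusion: Sprague Dawley rats 1 mg/kg, beagle dogs 0.25 mg/kg, cynomolgus monkeys 0.1 mg/kg; n = 3 per species, reported as mean ± SD.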

Data set [6] in a line: Apparent permeability across basolateral to apical side in human Caco2 cells measured after 1 to 2 hrs by LC-MS/MS analysis. The following applies: Caco-2. On the technique in general: Passage across Caco-2 layers is used to estimate intestinal permeability.
Data set [7] in a line: Drug absorption in cynomolgus monkey at 3 mg/kg, po administered via gavage by HPLC-MS analysis. The format is ADME, organism-based, Macaca fascicularis. The following applies: in vivo, read-out: Drug absorption. The procedure, abridged: as §1
A short description of data set [8]: Apparent permeability across apical to basolateral side in human Caco2 cells measured after 1 to 2 hrs by LC-MS/MS analysis. Conditions: Caco-2.

pEC50: −log10 of the molar value. Active and inactive are the calls of the source.

The AUC(0-inf) is total exposure, with the tail of the curve extrapolated. As a reminder, the pEC50 is the EC50 on a negative log10 scale, so that one unit is a factor of ten. As a reminder, the bioavailability is dose-corrected exposure relative to a reference, in per cent. Usually clearance stands for the rate of elimination divided by the concentration. By Papp B→A is commonly meant how fast a substance crosses the layer from the basolateral side. What is called Papp A→B is the apparent permeability from the apical to the basolateral side of a cell layer. As for `CCCC[C@](C)(CO)Nc1nc(N)nc2cc(F)cnc12` [SELGANTOLIMOD], the AUC(0-inf) in data set [1] came to 0.827 µM·h. In addition, in data set [2], the outcome was inactive. In addition, the pEC50 in data set [3] was 6.66. The bioavailability in data set [4] came out at 8.8%. The compound also gave a clearance in data set [5] of 20 mL/min/kg. The Papp B→A in data set [6] turned out to be 11 ×10⁻⁶ cm/s. Moreover, the Fa in data set [7] turned out to be 100%. Further, in data set [8], the Papp A→B amounted to 7.9 ×10⁻⁶ cm/s.
